Activity calls are given as the source filed them. The rule behind the calls is not given here.

This is an account of results in ChEMBL document CHEMBL1147863, “Synthesis, antimicrobial activities and cytogenetic studies of newer diazepino quinoline derivatives via Vilsmeier-Haack reaction” (2007).

For experiment [1], the system named is Alternaria macrospora. The experiment is described as follows: Antifungal activity against Alternaria macrospora at 0.5% (w/v) concentration by disc diffusion method. The format is functional. In a few lines: (§1)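 Potato dextrose agar plates were seeded with a spore suspension (10⁶ spores/mL). Compounds in acetone at a final 0.5%, 1% or 2% w/v were loaded onto 5 mm filter-paper discs. Plates were incubated at 28 ± 2 °C for four days. Zone diameter was measured after subtracting the acetone-only plate zone, with carbendazim as standard.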
Background: In agar diffusion tests the substance spreads into inoculated agar from a disc or well.

Experiment [2] deals with Alternaria macrospora. The experiment is described as follows: Antifungal activity against Alternaria macrospora at 2% (w/v) concentration by disc diffusion method. Type of experiment: functional. In a few lines:
as §1

Experiment [3] concerns Aeromonas hydrophila. The experiment can be described thus: Antibacterial activity against Aeromonas hydrophila at 0.25% (w/v) concentration after 24 hrs by disc diffusion method. The format is functional. In a few lines: (§2)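 Disc diffusion on nutrient agar (pH 7.5 ± 0.2) swabbed with bacterial culture; compounds dissolved in chloroform at 0.125%, 0.25% or 0.5% w/v, soaked onto 5 mm filter paper discs placed on seeded plates. Incubated 35 ± 2 °C, 24 h; inhibition zone diameter (mm) measured, minus zone from solvent-only plate.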

In experiment [4] the test system is Aspergillus flavus. The experiment is described as follows: Antifungal activity against Aspergillus flavus at 1% (w/v) concentration by disc diffusion method. The format is functional. In a few lines: as §1
Experiment [5] deals with Fusarium oxysporum. The experiment is described as follows: Antifungal activity against Fusarium oxysporum at 1% (w/v) concentration by disc diffusion method. Type of experiment: functional. In a few lines:
as §1

Experiment [6] concerns Talaromyces funiculosus. The experiment is described as follows: Antifungal activity against Penicillium funiculosum at 0.5% (w/v) concentration by disc diffusion method. Type of experiment: functional. In a few lines: as §1
Experiment [7] deals with Talaromyces funiculosus. The experiment is described as follows: Antifungal activity against Penicillium funiculosum at 1% (w/v) concentration by disc diffusion method. Type of experiment: functional. In outline:
as §1

The subject of experiment [8] is Aspergillus flavus. The experiment can be described thus: Antifungal activity against Aspergillus flavus at 2% (w/v) concentration by disc diffusion method. The format is functional. In outline:
as §1

Experiment [9] deals with Escherichia coli. The experiment is described as follows: Antibacterial activity against Escherichia coli at 0.5% (w/v) concentration by after 24 hrs by disc diffusion method. The format is functional. In a few lines:
as §2

The test system of experiment [10] is Fusarium oxysporum. The experiment can be described thus: Antifungal activity against Fusarium oxysporum at 2% (w/v) concentration by disc diffusion method. Type of experiment: functional. In a few lines: as §1
Experiment [11] relates to Escherichia coli. The experiment is described as follows: Antibacterial activity against Escherichia coli at 0.125% (w/v) concentration after 24 hrs by disc diffusion method. The format is functional. In outline: as §2
In experiment [12] the test system is Aspergillus flavus. The experiment can be described thus: Antifungal activity against Aspergillus flavus at 0.5% (w/v) concentration by disc diffusion method. The format is functional. In outline: as §1
Experiment [13] concerns Aeromonas hydrophila. The experiment is described as follows: Antibacterial activity against Aeromonas hydrophila at 0.5% (w/v) concentration after 24 hrs by disc diffusion method. Type of experiment: functional. In outline:
as §2

In experiment [14] the test system is Aeromonas hydrophila. The experiment can be described thus: Antibacterial activity against Aeromonas hydrophila at 0.125% (w/v) concentration after 24 hrs by disc diffusion method. Type of experiment: functional. In outline: as §2
Experiment [15] relates to Salmonella typhi. The experiment can be described thus: Antibacterial activity against Salmonella typhi at 0.125% (w/v) concentration after 24 hrs by disc diffusion method. Type of experiment: functional, Salmonella enterica subsp. enterica serovar Typhi. In outline: (§3)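 Disc diffusion on nutrient agar (pH 7.5 ± 0.2) swabbed with bacteria. Compounds were dissolved in chloroform at a final 0.125%, 0.25% or 0.5% w/v and loaded onto 5 mm filter-paper discs. Plates were incubated at 35 ± 2 °C for 24 h. The inhibition-zone diameter (mm) was reported after subtracting the zone of the solvent-only plate.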

In experiment [16] the test system is Salmonella typhi. The experiment can be described thus: Antibacterial activity against Salmonella typhi at 0.5% (w/v) concentration after 24 hrs by disc diffusion method. Type of experiment: functional, Salmonella enterica subsp. enterica serovar Typhi. In a few lines:
as §3

The subject of experiment [17] is Escherichia coli. The experiment is described as follows: Antibacterial activity against Escherichia coli at 0.25% (w/v) concentration after 24 hrs by disc diffusion method. Type of experiment: functional. In a few lines: as §2
Experiment [18] deals with Talaromyces funiculosus. The experiment can be described thus: Antifungal activity against Penicillium funiculosum at 2% (w/v) concentration by disc diffusion method. The format is functional. In outline:
as §1

Experiment [19] deals with Fusarium oxysporum. The experiment is described as follows: Antifungal activity against Fusarium oxysporum at 0.5% (w/v) concentration by disc diffusion method. Type of experiment: functional. In outline:
as §1

Experiment [20] deals with Alternaria macrospora. The experiment is described as follows: Antifungal activity against Alternaria macrospora at 1% (w/v) concentration by disc diffusion method. The format is functional. In outline: as §1
Experiment [21] has as its system Salmonella typhi. The experiment can be described thus: Antibacterial activity against Salmonella typhi at 0.25% (w/v) concentration after 24 hrs by disc diffusion method. Type of experiment: functional, Salmonella enterica subsp. enterica serovar Typhi. In outline:
as §3

The nature of experiment [22]: Induction of chromosomal aberration in human peripheral blood leukocytes assessed as number of chromatid breaks at 20 ug/mL after 24 hrs. Type of experiment: functional, Leukocyte. In a few lines:
(§4)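 Leukocytes from venous blood of three healthy non-smoking male donors, cultured at 37 °C for 72 h in McCoy's 5a with AB serum and PHA. Compound in 1% acetone was added at 0, 24 or 48 h after culture initiation (72, 48 or 24 h exposure), with water and acetone controls and triplicate cultures. Colchicine was added before harvest, then KCl hypotonic, fixation and Giemsa staining. Gaps and breaks were counted in 350 metaphases per treatment.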

Experiment [23] in a line: Induction of chromosomal aberration in human peripheral blood leukocytes assessed as number of chromatid gaps at 20 ug/mL after 24 hrs. Type of experiment: functional, Leukocyte. In outline:
as §4

Take `O=Cc1c(/C=C/O)nc2ccccc2c1Cl`: the result in experiment [1], in experiment [5], in experiment [6], in [9], in experiment [11] and in [17] was inactive. The outcome in experiment [19] was inactive. Further, the “inhibition zone (IZ)” value in experiment [2] is given as 4 mm; in experiment [3] it was 6 mm; in experiment [4], 3 mm; in experiment [7], 1 mm; in experiment [8], 8 mm; in [10], 4 mm. The “inhibition zone (IZ)” value in [12] turned out to be 2 mm; in [13], 9 mm; in experiment [14], 4 mm; in experiment [15] it was 3 mm; in experiment [16], 9 mm; in [18], 5 mm. The “inhibition zone (IZ)” value in [20] was determined as 1 mm; in experiment [21], 5 mm.
As to `Clc1c2c(nc3ccccc13)C=CNN=C2`, the “inhibition zone (IZ)” value worked out at 1 mm in experiment [1]; 7 mm in experiment [2]; 8 mm in [3]; 5 mm in experiment [4]; 3 mm in [5]; 1 mm in [6]. Further, the “inhibition zone (IZ)” value in [7] was found to be 4 mm; in experiment [8] it was 9 mm; in experiment [9], 4 mm; in experiment [10], 7 mm; in experiment [12], 3 mm; in [13], 12 mm. Also, the “inhibition zone (IZ)” value in experiment [14] was 5 mm; in experiment [15], 4 mm; in [16], 10 mm; in [17], 2 mm; in [18] it was 9 mm; in experiment [20], 3 mm. Further, the “inhibition zone (IZ)” value in [21] came to 6 mm. Moreover, the outcome in experiment [11] and in experiment [19] was inactive.
Turning to `Cc1ccc2c(Cl)c3c(nc2c1)C=CNN=C3`, the “inhibition zone (IZ)” value in experiment [1] came to 4 mm; in experiment [2], 12 mm; in experiment [3] it was 9 mm; in experiment [4], 7 mm; in experiment [5], 7 mm; in [6], 3 mm. For the same compound, the “inhibition zone (IZ)” value in experiment [7] turned out to be 6 mm; in experiment [8], 11 mm; in experiment [9], 5 mm; in experiment [10] it was 11 mm; in experiment [12] it was 4 mm; in experiment [13] it was 12 mm. The “inhibition zone (IZ)” value is recorded as 5 mm in [14]; 4 mm in experiment [15]; 13 mm in [16]; 1 mm in [17]; 11 mm in experiment [18]; 3 mm in experiment [19]. Besides, the results for the “inhibition zone (IZ)” value in experiment [20] and in [21] were 10 mm and 9 mm, respectively. The outcome in experiment [11] was inactive. In addition, the Activity is listed as 0.6% in experiment [22] and 1.1% in [23].
As to `Cc1ccc2c(Cl)c(C=O)c(/C=C/O)nc2c1`, the “inhibition zone (IZ)” value amounted to 2 mm in [1]; 7 mm in experiment [2]; 7 mm in [3]; 5 mm in experiment [4]; 4 mm in [5]; 1 mm in experiment [6]. In addition, the “inhibition zone (IZ)” value in experiment [7] was found to be 3 mm; in [8], 9 mm; in experiment [9], 2 mm; in experiment [10] it was 9 mm; in [12], 3 mm; in experiment [13] it was 10 mm. The “inhibition zone (IZ)” value in [14] was found to be 3 mm; in experiment [15], 4 mm; in [16] it was 13 mm; in experiment [18], 8 mm; in experiment [19], 1 mm; in [20] it was 4 mm. Besides, the “inhibition zone (IZ)” value in experiment [21] is listed as 8 mm. In addition, the outcome in experiment [11] and in [17] was inactive.
As for `Clc1ccc2nc3c(c(Cl)c2c1)C=NNC=C3`, the “inhibition zone (IZ)” value was 5 mm in experiment [1]; 15 mm in experiment [2]; 11 mm in experiment [3]; 8 mm in experiment [4]; 8 mm in experiment [5]; 6 mm in experiment [6]. The “inhibition zone (IZ)” value in experiment [7] is reported as 9 mm; in [8], 13 mm; in experiment [9], 11 mm; in experiment [10], 13 mm; in experiment [11] it was 3 mm; in experiment [12], 5 mm. Besides, the “inhibition zone (IZ)” value was 16 mm in experiment [13]; 6 mm in [14]; 6 mm in [15]; 19 mm in experiment [16]; 7 mm in experiment [17]; 14 mm in experiment [18]. The “inhibition zone (IZ)” value in [19] is 4 mm; in experiment [20] it was 9 mm; in experiment [21], 12 mm.
`Cc1cccc2c(Cl)c(C=O)c(/C=C/O)nc12`: the “inhibition zone (IZ)” value was 2 mm in experiment [1]; 9 mm in experiment [2]; 8 mm in experiment [3]; 2 mm in experiment [4]; 3 mm in experiment [5]; 2 mm in experiment [7]. Besides, the “inhibition zone (IZ)” value was found to be 5 mm in experiment [8]; 7 mm in experiment [10]; 1 mm in [12]; 11 mm in [13]; 4 mm in experiment [14]; 4 mm in experiment [15]. The “inhibition zone (IZ)” value amounted to 11 mm in [16], 6 mm in [18], 5 mm in experiment [20] and 7 mm in [21]. Moreover, the outcome in [6], in [9], in [11], in experiment [17] and in experiment [19] was inactive.
As for `Cc1cccc2c(Cl)c3c(nc12)C=CNN=C3`, the “inhibition zone (IZ)” value in experiment [1] came out at 3 mm; in [2] it was 10 mm; in [3], 7 mm; in [4], 4 mm; in experiment [5], 6 mm; in experiment [7] it was 3 mm. The “inhibition zone (IZ)” value amounted to 8 mm in experiment [8]; 6 mm in experiment [9]; 10 mm in [10]; 2 mm in experiment [12]; 11 mm in [13]; 4 mm in experiment [14]. Further, the “inhibition zone (IZ)” value in experiment [15] is on record as 5 mm; in [16], 12 mm; in experiment [17] it was 2 mm; in [18] it was 10 mm; in experiment [19], 2 mm; in experiment [20], 6 mm. The “inhibition zone (IZ)” value in experiment [21] is listed as 7 mm. The outcome in experiment [6] and in [11] was inactive. Moreover, the Activity came to 0.3% in [22] and 0.6% in experiment [23].
